Reference: ChEMBL document CHEMBL1667809, “Synthesis and in vitro antibacterial activity of 7-(3-alkoxyimino-5-amino/methylaminopiperidin-1-yl)fluoroquinolone derivatives” (Bioorg Med Chem Lett, 2011)
Values after ≈ are worked out from the molar mass of the structure shown.

Tests used:
Klebsiella pneumoniae = assay: Antibacterial activity against Klebsiella pneumoniae 10-1 after 18 to 24 hrs by agar dilution method; assay type: functional
Method in brief: (§1)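 Agar dilution on Petri dishes, each inoculated with 10⁴ cfu of the strain and incubated at 35 °C for 18–24 h. MIC read as the lowest compound concentration giving no visible growth on the plate.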

Escherichia coli [1] = assay: Antibacterial activity against Escherichia coli 10-02 after 18 to 24 hrs by agar dilution method; assay type: functional; method in brief: as §1
Streptococcus pyogenes = assay: Antibacterial activity against Streptococcus hemolyticus 1002 after 18 to 24 hrs by agar dilution method; assay type: functional; method in brief: as §1
[2] = Cytotoxicity against african green monkey Vero cells after 24 hrs; assay type: cell-based; conditions: chlorocebus sabaeus
Method in brief: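 Vero cells exposed to graded compound concentrations for 24 h, then viability assessed; CC₅₀ derived from the viability data.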

[3] = test system: Staphylococcus epidermidis; assay: Antibacterial activity against methicillin-resistant Staphylococcus epidermidis 10-5 after 18 to 24 hrs by agar dilution method; assay type: functional
Method in brief: (§2)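 Agar dilution on Petri dishes, each inoculated with 10⁴ cfu. Plates incubated at 35 °C for 18–24 h. MIC taken as the lowest test-compound concentration giving no visible growth on the plate. Reference drugs gemifloxacin, ciprofloxacin and levofloxacin run alongside for comparison.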

Pseudomonas aeruginosa [4] = assay: Antibacterial activity against Pseudomonas aeruginosa ATCC 27853 after 18 to 24 hrs by agar dilution method; assay type: functional; method in brief: as §1
Staphylococcus aureus [5] = assay: Antibacterial activity against methicillin-resistant Staphylococcus aureus 10-05 after 18 to 24 hrs by agar dilution method; assay type: functional; method in brief: as §2
Escherichia coli [6] = assay: Antibacterial activity against Escherichia coli ATCC 25922 after 18 to 24 hrs by agar dilution method; assay type: functional; method in brief: as §1
Staphylococcus aureus [7] = assay: Antibacterial activity against methicillin-sensitive Staphylococcus aureus 10-04 after 18 to 24 hrs by agar dilution method; assay type: functional; method in brief: as §1
Pseudomonas aeruginosa [8] = assay: Antibacterial activity against Pseudomonas aeruginosa 10-1 after 18 to 24 hrs by agar dilution method; assay type: functional; method in brief: as §1
[9] = test system: Staphylococcus epidermidis; assay: Antibacterial activity against methicillin-sensitive Staphylococcus epidermidis 10-4 after 18 to 24 hrs by agar dilution method; assay type: functional; method in brief: as §1
Staphylococcus aureus [10] = assay: Antibacterial activity against Staphylococcus aureus ATCC 25923 after 18 to 24 hrs by agar dilution method; assay type: functional; method in brief: as §1
Streptococcus pneumoniae = assay: Antibacterial activity against Streptococcus pneumoniae 1001 after 18 to 24 hrs by agar dilution method; assay type: functional; method in brief: as §1
Staphylococcus aureus [11] = assay: Ratio of compound MIC to LVFX MIC for methicillin-sensitive Staphylococcus aureus 10-04; assay type: functional
Staphylococcus aureus [12] = assay: Ratio of compound MIC to CPFX MIC for methicillin-sensitive Staphylococcus aureus 10-04; assay type: functional
[13] = test system: Staphylococcus epidermidis; assay: Ratio of compound MIC to CPFX MIC for methicillin-resistant Staphylococcus epidermidis 10-5; assay type: functional
Staphylococcus aureus [14] = assay: Ratio of compound MIC to GMFX MIC for methicillin-sensitive Staphylococcus aureus 10-04; assay type: functional
[15] = test system: Staphylococcus epidermidis; assay: Ratio of compound MIC to GMFX MIC for methicillin-resistant Staphylococcus epidermidis 10-5; assay type: functional
[16] = test system: Staphylococcus epidermidis; assay: Ratio of compound MIC to LVFX MIC for methicillin-resistant Staphylococcus epidermidis 10-5; assay type: functional

Row | Structure (SMILES) | MIC (Klebsiella pneumoniae) | MIC (Escherichia coli [1]) | MIC (Streptococcus pyogenes) | CC50 at 24 h [2] | MIC [3] | MIC (Pseudomonas aeruginosa [4]) | MIC (Staphylococcus aureus [5]) | MIC (Escherichia coli [6]) | MIC (Staphylococcus aureus [7]) | MIC (Pseudomonas aeruginosa [8]) | MIC [9] | MIC (Staphylococcus aureus [10]) | MIC (Streptococcus pneumoniae) | Ratio (Staphylococcus aureus [11]) | Ratio (Staphylococcus aureus [12]) | Ratio [13] | Ratio (Staphylococcus aureus [14]) | Ratio [15] | Ratio [16]
1 | CO/N=C1\CC(N)CN(c2nc3c(cc2F)c(=O)c(C(=O)O)cn3C2CC2)C1 (stereo not given) | 128 µg/mL (≈ 329 µM) | 0.25 µg/mL (≈ 0.642 µM) | 128 µg/mL (≈ 329 µM) | 822 µM | 16 µg/mL (≈ 41.1 µM) | 128 µg/mL (≈ 329 µM) | 128 µg/mL (≈ 329 µM) | 0.25 µg/mL (≈ 0.642 µM) | 8 µg/mL (≈ 20.5 µM) | 128 µg/mL (≈ 329 µM) | 2 µg/mL (≈ 5.14 µM) | 4 µg/mL (≈ 10.3 µM) | 4 µg/mL (≈ 10.3 µM) |  |  |  |  |  | 
2 | CCO/N=C1\CC(N)CN(c2nc3c(cc2F)c(=O)c(C(=O)O)cn3C2CC2)C1 (stereo not given) | 128 µg/mL (≈ 317 µM) | 0.5 µg/mL (≈ 1.24 µM) | 128 µg/mL (≈ 317 µM) | 967 µM | 8 µg/mL (≈ 19.8 µM) | 128 µg/mL (≈ 317 µM) | 16 µg/mL (≈ 39.7 µM) | 0.25 µg/mL (≈ 0.62 µM) | 2 µg/mL (≈ 4.96 µM) | 128 µg/mL (≈ 317 µM) | 4 µg/mL (≈ 9.92 µM) | 4 µg/mL (≈ 9.92 µM) | 4 µg/mL (≈ 9.92 µM) |  |  |  |  |  | 
3 | CNC1C/C(=N\OC)CN(c2nc3c(cc2F)c(=O)c(C(=O)O)cn3C2CC2)C1 (stereo not given) | > 128 µg/mL | 0.25 µg/mL (≈ 0.62 µM) | > 128 µg/mL | 645 µM | 16 µg/mL (≈ 39.7 µM) | 128 µg/mL (≈ 317 µM) | 128 µg/mL (≈ 317 µM) | 0.25 µg/mL (≈ 0.62 µM) | 4 µg/mL (≈ 9.92 µM) | > 128 µg/mL | 2 µg/mL (≈ 4.96 µM) | 0.5 µg/mL (≈ 1.24 µM) | 4 µg/mL (≈ 9.92 µM) |  |  |  |  |  | 
4 | CCO/N=C1\CC(NC)CN(c2nc3c(cc2F)c(=O)c(C(=O)O)cn3C2CC2)C1 (stereo not given) | > 128 µg/mL | 0.25 µg/mL (≈ 0.599 µM) | > 128 µg/mL | 731 µM | 16 µg/mL (≈ 38.3 µM) | 128 µg/mL (≈ 307 µM) | 8 µg/mL (≈ 19.2 µM) | 0.25 µg/mL (≈ 0.599 µM) | 4 µg/mL (≈ 9.58 µM) | > 128 µg/mL | 8 µg/mL (≈ 19.2 µM) | 2 µg/mL (≈ 4.79 µM) | 4 µg/mL (≈ 9.58 µM) |  |  |  |  |  | 
5 | CNC1C/C(=N\OC)CN(c2c(F)cc3c(=O)c(C(=O)O)cn(C4CC4)c3c2OC)C1 (stereo not given) | 128 µg/mL (≈ 296 µM) | 0.25 µg/mL (≈ 0.578 µM) | 8 µg/mL (≈ 18.5 µM) | 1090 µM | 4 µg/mL (≈ 9.25 µM) | 64 µg/mL (≈ 148 µM) | 2 µg/mL (≈ 4.62 µM) | 0.25 µg/mL (≈ 0.578 µM) | 0.5 µg/mL (≈ 1.16 µM) | 128 µg/mL (≈ 296 µM) | 1 µg/mL (≈ 2.31 µM) | 0.5 µg/mL (≈ 1.16 µM) | 0.5 µg/mL (≈ 1.16 µM) | 4 | 4 | 4 | 4 | 2 | 2
6 | CCO/N=C1\CC(NC)CN(c2c(F)cc3c(=O)c(C(=O)O)cn(C4CC4)c3c2OC)C1 (stereo not given) | 128 µg/mL (≈ 287 µM) | 0.25 µg/mL (≈ 0.56 µM) | 128 µg/mL (≈ 287 µM) | 1520 µM | 4 µg/mL (≈ 8.96 µM) | 128 µg/mL (≈ 287 µM) | 8 µg/mL (≈ 17.9 µM) | 0.25 µg/mL (≈ 0.56 µM) | 0.5 µg/mL (≈ 1.12 µM) | 128 µg/mL (≈ 287 µM) | 0.25 µg/mL (≈ 0.56 µM) | 0.5 µg/mL (≈ 1.12 µM) | 1 µg/mL (≈ 2.24 µM) | 4 | 4 | 4 | 4 | 2 | 2
7 | CO/N=C1\CC(N)CN(c2c(F)cc3c(=O)c(C(=O)O)cn(C4CC4)c3c2F)C1 (stereo not given) | 128 µg/mL (≈ 315 µM) | 0.25 µg/mL (≈ 0.615 µM) | 128 µg/mL (≈ 315 µM) | 739 µM | 8 µg/mL (≈ 19.7 µM) | 128 µg/mL (≈ 315 µM) | 8 µg/mL (≈ 19.7 µM) | 0.25 µg/mL (≈ 0.615 µM) | 0.5 µg/mL (≈ 1.23 µM) | 128 µg/mL (≈ 315 µM) | 4 µg/mL (≈ 9.84 µM) | 0.25 µg/mL (≈ 0.615 µM) | 0.25 µg/mL (≈ 0.615 µM) | 4 | 4 |  | 4 |  | 
8 | CCO/N=C1\CC(N)CN(c2c(F)cc3c(=O)c(C(=O)O)cn(C4CC4)c3c2F)C1 (stereo not given) | 64 µg/mL (≈ 152 µM) | 0.25 µg/mL (≈ 0.595 µM) | 64 µg/mL (≈ 152 µM) | 1320 µM | 4 µg/mL (≈ 9.51 µM) | 8 µg/mL (≈ 19 µM) | 4 µg/mL (≈ 9.51 µM) | 0.25 µg/mL (≈ 0.595 µM) | 0.5 µg/mL (≈ 1.19 µM) | > 128 µg/mL | 0.5 µg/mL (≈ 1.19 µM) | 0.25 µg/mL (≈ 0.595 µM) | 0.25 µg/mL (≈ 0.595 µM) | 4 | 4 | 4 | 4 | 2 | 2
9 | CNC1C/C(=N\OC)CN(c2c(F)cc3c(=O)c(C(=O)O)cn(C4CC4)c3c2F)C1 (stereo not given) | 128 µg/mL (≈ 304 µM) | 0.25 µg/mL (≈ 0.595 µM) | 8 µg/mL (≈ 19 µM) | 1020 µM | 2 µg/mL (≈ 4.76 µM) | 8 µg/mL (≈ 19 µM) | 8 µg/mL (≈ 19 µM) | 0.25 µg/mL (≈ 0.595 µM) | 2 µg/mL (≈ 4.76 µM) | 128 µg/mL (≈ 304 µM) | 2 µg/mL (≈ 4.76 µM) | 0.25 µg/mL (≈ 0.595 µM) | 1 µg/mL (≈ 2.38 µM) |  |  |  |  | 2 | 2
